Data taken from ChEMBL document CHEMBL1121657, “Effects of 1-arylpyrroles and naphthoflavones upon cytochrome P-450 dependent monooxygenase activities” (J Med Chem, 1981).

Experiments:
Rattus norvegicus [1] = species: Rattus norvegicus; assay: Maximum rate constant for 7-ethoxycoumarin deethylation in rat liver microsomes exposed to beta-naphthoflavone at 1000 nM; conditions: Microsome
Rattus norvegicus [2] = species: Rattus norvegicus; assay: Michaelis-Menten constant for 7-ethoxycoumarin deethylation in rat liver microsomes exposed to beta-naphthoflavone at 500 uM; conditions: Microsome
Outline: (§1)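 Liver microsomes from young male Sprague-Dawley rats (75-125 g) given the inducer ip in corn oil at 50 mg/kg on 3 successive days, microsomes isolated on day 4. 7-Ethoxycoumarin (2.5 to 300 μM final) in 0.1 M Tris-HCl pH 7.4 with NADPH-regenerating system. Reaction started with microsomal protein (0.375-0.56 mg), run 4 min at 37 °C, stopped with TCA. 7-Hydroxycoumarin read fluorometrically at pH 10.3. Inhibitor added from methanol stock, ≥4 assays per condition. KM/Vmax obtained by the Eisenthal–Cornish-Bowden direct linear method with 95% distribution-free confidence limits.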

Rattus norvegicus [3] = species: Rattus norvegicus; assay: Compound was evaluated for alpha -rate constant, in liver microsomes from 3-methylcholanthrene-exposed rats; conditions: Microsome
Outline: (§2)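 Rats (male Sprague-Dawley, 75-125 g) dosed ip with 3MC or βNF, 50 mg/kg in corn oil, on 3 successive days; liver microsomes isolated day 4. 7-Ethoxycoumarin deethylation (2.5-300 μM substrate) measured with inhibitor present; KM and Vmax by Eisenthal–Cornish-Bowden direct linear method. Ki from x-intercept of least-squares KM/Vmax vs [I]; αKi from x-intercept of 1/Vmax vs [I].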

Rattus norvegicus [4] = species: Rattus norvegicus; assay: Compound was evaluated for alpha -rate constant, in liver microsomes from beta-naphthoflavone-exposed rats; conditions: Microsome
Outline: as §2

[5] = Compound was evaluated for inhibition constant, in liver microsomes from beta-naphthoflavone-exposed rats; design: species or system Rattus norvegicus, Microsome
[6] = Compound was evaluated for inhibition constant, in liver microsomes from 3-methylcholanthrene-exposed rats; design: species or system Rattus norvegicus, Microsome
Rattus norvegicus [7] = species: Rattus norvegicus; assay: Michaelis-Menten constant for 7-ethoxycoumarin deethylation in rat liver microsomes exposed to beta-naphthoflavone at 1500 nM; conditions: Microsome
Rattus norvegicus [8] = species: Rattus norvegicus; assay: Michaelis-Menten constant for 7-ethoxycoumarin deethylation in rat liver microsomes exposed to 3-methylcholanthrene at concentration of 75 nM; conditions: Microsome
Rattus norvegicus [9] = species: Rattus norvegicus; assay: Maximum rate constant for 7-ethoxycoumarin deethylation in rat liver microsomes exposed to beta-naphthoflavone at 1500 uM; conditions: Microsome
Outline: (§3)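 Liver microsomes from male Sprague-Dawley rats given 3MC or βNF ip (50 mg/kg/day, corn oil, 3 days), harvested day 4. NADPH-regenerating system in 0.1 M Tris-HCl pH 7.4. Substrate 2.5-300 μM final. Inhibitor added from methanol stock. Reaction started with 0.375-0.56 mg microsomal protein, run 4 min at 37 °C, stopped with TCA. 7-Hydroxycoumarin fluorescence read at pH 10.3. At least four assays per substrate concentration. KM and Vmax by direct linear method, with distribution-free 95% confidence limits.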

Rattus norvegicus [10] = species: Rattus norvegicus; assay: Michaelis-Menten constant for 7-ethoxycoumarin deethylation in rat liver microsomes exposed to 3-methylcholanthrene at concentration of 50 nM; conditions: Microsome
Rattus norvegicus [11] = species: Rattus norvegicus; assay: Michaelis-Menten constant for 7-ethoxycoumarin deethylation in rat liver microsomes exposed to beta-naphthoflavone at 1000 nM; conditions: Microsome
Rattus norvegicus [12] = species: Rattus norvegicus; assay: Michaelis-Menten constant for 7-ethoxycoumarin deethylation in rat liver microsomes exposed to 3-methylcholanthrene at concentration of 25 nM; conditions: Microsome
Rattus norvegicus [13] = species: Rattus norvegicus; assay: Maximum rate constant for 7-ethoxycoumarin deethylation in rat liver microsomes exposed to 3-methylcholanthrene at concentration of 50 nM; conditions: Microsome
Rattus norvegicus [14] = species: Rattus norvegicus; assay: Maximum rate constant for 7-ethoxycoumarin deethylation in rat liver microsomes exposed to beta-naphthoflavone at 500 uM; conditions: Microsome
Outline: as §3

Rattus norvegicus [15] = species: Rattus norvegicus; assay: Maximum rate constant for 7-ethoxycoumarin deethylation in rat liver microsomes exposed to 3-methylcholanthrene at concentration of 75 nM; conditions: Microsome
Rattus norvegicus [16] = species: Rattus norvegicus; assay: Maximum rate constant for 7-ethoxycoumarin deethylation in rat liver microsomes exposed to 3-methylcholanthrene at concentration of 25 nM; conditions: Microsome
Rattus norvegicus [17] = species: Rattus norvegicus; assay: Michaelis-Menten constant for 7-ethoxycoumarin deethylation in rat liver microsomes exposed to beta-naphthoflavone at 27.5 uM; conditions: Microsome
Outline: as §3

Rattus norvegicus [18] = species: Rattus norvegicus; assay: Vmax determined by 7-ethoxycoumarin deethylation in the presence by liver microsomes from rats exposed to 3-methylcholanthrene at concentration of 10 nM; conditions: Microsome
Rattus norvegicus [19] = species: Rattus norvegicus; assay: Michaelis-Menten constant for 7-ethoxycoumarin deethylation in rat liver microsomes exposed to 3-methylcholanthrene at a concentration of 25 uM; conditions: Microsome
Outline: as §3

Rattus norvegicus [20] = species: Rattus norvegicus; assay: Maximum rate constant for 7-ethoxycoumarin deethylation in rat liver microsomes exposed to beta-naphthoflavone at 50 uM; conditions: Microsome
Outline: as §3

Rattus norvegicus [21] = species: Rattus norvegicus; assay: Michaelis-Menten constant for 7-ethoxycoumarin deethylation in rat liver microsomes exposed to 3-methylcholanthrene at a concentration of 50 uM; conditions: Microsome
Outline: as §3

Rattus norvegicus [22] = species: Rattus norvegicus; assay: Maximum rate constant for 7-ethoxycoumarin deethylation in rat liver microsomes exposed to beta-naphthoflavone at concentration of 27.5 uM; conditions: Microsome
Outline: as §3

Rattus norvegicus [23] = species: Rattus norvegicus; assay: Michaelis-Menten constant for 7-ethoxycoumarin deethylation in rat liver microsomes exposed to 3-methylcholanthrene at a concentration of 10 nM; conditions: Microsome
Rattus norvegicus [24] = species: Rattus norvegicus; assay: Michaelis-Menten constant for 7-ethoxycoumarin deethylation in rat liver microsomes exposed to beta-naphthoflavone at 50 uM; conditions: Microsome
Outline: as §1

Rattus norvegicus [25] = species: Rattus norvegicus; assay: Maximum rate constant for 7-ethoxycoumarin deethylation in rat liver microsomes exposed to beta-naphthoflavone at 5 uM; conditions: Microsome
Outline: as §3

Rattus norvegicus [26] = species: Rattus norvegicus; assay: Michaelis-Menten constant for 7-ethoxycoumarin deethylation in rat liver microsomes exposed to beta-naphthoflavone at 5 uM; conditions: Microsome
Outline: as §3

Rattus norvegicus [27] = species: Rattus norvegicus; assay: Maximum rate constant for 7-ethoxycoumarin deethylation in rat liver microsomes exposed to beta-naphthoflavone at 100 uM; conditions: Microsome
Outline: as §3

Rattus norvegicus [28] = species: Rattus norvegicus; assay: Michaelis-Menten constant for 7-ethoxycoumarin deethylation in rat liver microsomes exposed to 3-methylcholanthrene at a concentration of 5 uM; conditions: Microsome
Outline: as §3

Rattus norvegicus [29] = species: Rattus norvegicus; assay: Michaelis-Menten constant for 7-ethoxycoumarin deethylation in rat liver microsomes exposed to beta-naphthoflavone at 200 uM; conditions: Microsome
Outline: as §3

Rattus norvegicus [30] = species: Rattus norvegicus; assay: Compound was evaluated for alpha inhibition constant, in liver microsomes from 3-methylcholanthrene-exposed rats; conditions: Microsome
Outline: as §2

Rattus norvegicus [31] = species: Rattus norvegicus; assay: Michaelis-Menten constant for 7-ethoxycoumarin deethylation in rat liver microsomes exposed to 3-methylcholanthrene at concentration of 10 uM; conditions: Microsome
Outline: as §3

Rattus norvegicus [32] = species: Rattus norvegicus; assay: Michaelis-Menten constant for 7-ethoxycoumarin deethylation in rat liver microsomes 3-methylcholanthrene at a concentration of 5 uM; conditions: Microsome
Outline: as §3

Rattus norvegicus [33] = species: Rattus norvegicus; assay: Maximum rate constant for 7-ethoxycoumarin deethylation in rat liver microsomes exposed to beta-naphthoflavone at 200 uM; conditions: Microsome
Outline: as §3

Rattus norvegicus [34] = species: Rattus norvegicus; assay: Compound was evaluated for alpha inhibition constant, in liver microsomes from beta-naphthoflavone-exposed rats; conditions: Microsome
Outline: as §2

Rattus norvegicus [35] = species: Rattus norvegicus; assay: Maximum rate constant for 7-ethoxycoumarin deethylation in rat liver microsomes exposed to 3-methylcholanthrene at 50 uM; conditions: Microsome
Outline: as §3

Rattus norvegicus [36] = species: Rattus norvegicus; assay: Maximum rate constant for 7-ethoxycoumarin deethylation in rat liver microsomes exposed to 3-methylcholanthrene at 5 uM; conditions: Microsome
Outline: as §3

Rattus norvegicus [37] = species: Rattus norvegicus; assay: Michaelis-Menten constant for 7-ethoxycoumarin deethylation in rat liver microsomes exposed to beta-naphthoflavone at 100 uM; conditions: Microsome
Outline: as §3

Rattus norvegicus [38] = species: Rattus norvegicus; assay: Maximum rate constant for 7-ethoxycoumarin deethylation in rat liver microsomes exposed to 3-methylcholanthrene at concentration of 200 uM; conditions: Microsome, 225 nM, in the assay text read “225 nM” for “200 uM”
Outline: as §3

Rattus norvegicus [39] = species: Rattus norvegicus; assay: Michaelis-Menten constant for 7-ethoxycoumarin deethylation in rat liver microsomes exposed to 3-methylcholanthrene at concentration of 100 uM; conditions: Microsome
Outline: as §3

Rattus norvegicus [40] = species: Rattus norvegicus; assay: Maximum rate constant for 7-ethoxycoumarin deethylation in rat liver microsomes exposed to beta-naphthoflavone at concentration of 1500 uM; conditions: Microsome
Outline: as §3

Rattus norvegicus [41] = species: Rattus norvegicus; assay: Maximum rate constant for 7-ethoxycoumarin deethylation in rat liver microsomes exposed to beta-naphthoflavone at concentration of 1000 uM; conditions: Microsome
Outline: as §3

Rattus norvegicus [42] = species: Rattus norvegicus; assay: Michaelis-Menten constant for 7-ethoxycoumarin deethylation in rat liver microsomes exposed to exposed to 3-methylcholanthrene at concentration; conditions: Microsome
Rattus norvegicus [43] = species: Rattus norvegicus; assay: Maximum rate constant for 7-ethoxycoumarin deethylation in rat liver microsomes exposed to beta-naphthoflavone at concentration of 500 uM; conditions: Microsome
Outline: as §3

Rattus norvegicus [44] = species: Rattus norvegicus; assay: Compound was evaluated for alpha -rate constant, in liver microsomes from beta-naphthoflavone-exposed rats; competitive inhibition; conditions: Microsome
Outline: as §2

Rattus norvegicus [45] = species: Rattus norvegicus; assay: Maximum rate constant for 7-ethoxycoumarin deethylation in rat liver microsomes exposed to 3-methylcholanthrene at concentration of 100 nM; conditions: Microsome

Q: Which results are given for `O=c1cc(-c2ccccc2)oc2ccc3ccccc3c12` [BETA-NAPHTHOFLAVONE]?
A: Vmax (pM min-1 mg-1) (Rattus norvegicus [1]): 1100; Km (Rattus norvegicus [2]): 33.9 µM; Alpha Ki (Rattus norvegicus [3]): 280 nM; Alpha Ki (Rattus norvegicus [4]): 4000 nM; Ki [5]: 130 nM; Ki [6]: 26 nM; Km (Rattus norvegicus [7]): 93.2 µM; Km (Rattus norvegicus [8]): 39.7 µM; Vmax (pM min-1 mg-1) (Rattus norvegicus [9]): 1000; Km (Rattus norvegicus [10]): 26.6 µM; Km (Rattus norvegicus [11]): 60 µM; Km (Rattus norvegicus [12]): 19.2 µM; Vmax (pM min-1 mg-1) (Rattus norvegicus [13]): 143; Vmax (pM min-1 mg-1) (Rattus norvegicus [14]): 1200; Vmax (pM min-1 mg-1) (Rattus norvegicus [15]): 134; Vmax (pM min-1 mg-1) (Rattus norvegicus [16]): 159

Q: Which results are given for `O=c1cc(-c2ccccc2)oc2c1ccc1ccccc12` [ALPHA-NAPHTHOFLAVONE]?
A: Km (Rattus norvegicus [17]): 17 µM; Vmax (pM min-1 mg-1) (Rattus norvegicus [18]): 137; Alpha Ki (Rattus norvegicus [3]): 33 nM; Alpha Ki (Rattus norvegicus [4]): 48 nM; Km (Rattus norvegicus [19]): 17.3 µM; Ki [5]: 24 nM; Ki [6]: 17 nM; Vmax (pM min-1 mg-1) (Rattus norvegicus [20]): 665; Km (Rattus norvegicus [21]): 23.4 µM; Vmax (pM min-1 mg-1) (Rattus norvegicus [22]): 904; Km (Rattus norvegicus [23]): 19.6 µM; Vmax (pM min-1 mg-1) (Rattus norvegicus [13]): 69; Km (Rattus norvegicus [24]): 25.7 µM; Vmax (pM min-1 mg-1) (Rattus norvegicus [25]): 1220; Vmax (pM min-1 mg-1) (Rattus norvegicus [16]): 108; Km (Rattus norvegicus [26]): 18.5 µM

Q: For `CC(C)c1ccccc1-n1cccc1`, which Ki [5] is on record?
A: 19000 nM

Q: And the Vmax (pM min-1 mg-1) (Rattus norvegicus [27])?
A: 652

Q: And the Km (Rattus norvegicus [28])?
A: 17.9 µM

Q: And the Ki [6]?
A: 11000 nM

Q: And the Km (Rattus norvegicus [29])?
A: 91.3 µM

Q: What about the Alpha Ki (Rattus norvegicus [30]) of the same molecule?
A: 60000 nM

Q: And the Km (Rattus norvegicus [31])?
A: 29.7 µM

Q: And the Km (Rattus norvegicus [32])?
A: 10.2 µM

Q: And the Vmax (pM min-1 mg-1) (Rattus norvegicus [33])?
A: 493

Q: And the Alpha Ki (Rattus norvegicus [34])?
A: 270000 nM

Q: What about the Km (Rattus norvegicus [24]) of the same molecule?
A: 44.1 µM

Q: What about the Vmax (pM min-1 mg-1) (Rattus norvegicus [35]) of the same molecule?
A: 94

Q: What about the Vmax (pM min-1 mg-1) (Rattus norvegicus [36]) of the same molecule?
A: 141

Q: And the Km (Rattus norvegicus [37])?
A: 52.2 µM

Q: For `O=c1cc(-c2ccccc2)oc2ccccc12` [FLAVONE], which Vmax (pM min-1 mg-1) (Rattus norvegicus [38]) is on record?
A: 120

Q: And the Km (Rattus norvegicus [2])?
A: 50.3 µM

Q: And the Alpha Ki (Rattus norvegicus [3])?
A: 570 nM

Q: What about the Ki [5] of the same molecule?
A: 190 nM

Q: What about the Km (Rattus norvegicus [39]) of the same molecule?
A: 35.8 µM

Q: What about the Vmax (pM min-1 mg-1) (Rattus norvegicus [40]) of the same molecule?
A: 1330

Q: What about the Ki [6] of the same molecule?
A: 33 nM

Q: What about the Km (Rattus norvegicus [7]) of the same molecule?
A: 136 µM

Q: What about the Km (Rattus norvegicus [10]) of the same molecule?
A: 22.3 µM

Q: And the Vmax (pM min-1 mg-1) (Rattus norvegicus [41])?
A: 1370

Q: And the Km (Rattus norvegicus [42])?
A: 62.6 µM

Q: And the Km (Rattus norvegicus [11])?
A: 115 µM

Q: And the Vmax (pM min-1 mg-1) (Rattus norvegicus [13])?
A: 153

Q: And the Vmax (pM min-1 mg-1) (Rattus norvegicus [43])?
A: 1340

Q: And the “Alpha Ki” value (Rattus norvegicus [44])?
A: Competitive inhibition

Q: And the Vmax (pM min-1 mg-1) (Rattus norvegicus [45])?
A: 149
